From ChEMBL document CHEMBL1130028, “A comparison of structure-activity relationships between spermidine and spermine analogue antineoplastics” (J Med Chem, 1997)

Experiments:
[1] = Effect on ornithine decarboxylase (ODC) tested at 1 uM at 4 hour in L1210 cells; assay type: functional, Mus musculus
Procedure, shortened: (§1)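 L1210 cells were exposed to 1 μM analogue, for 4 h (ODC) or 6 h (AdoMetDC). Activity was measured as 14CO2 released from [14C]carboxyl-labelled L-ornithine (ODC) or S-adenosyl-L-methionine (AdoMetDC) and given as percent of untreated control. Each run included DEHSPM-treated positive controls. Values are the mean of at least three experiments.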

[2] = target: T1, S-adenosylmethionine decarboxylase proenzyme 1 (Mus musculus) (UniProt P0DMN7); assay: Effect on S-Adenosyl-methionine decarboxylase (AdoMetDC) tested at 1 uM at 6 hour in L1210 cells; assay type: functional, cell-based; procedure, shortened: as §1
T1 sequence (whole entry): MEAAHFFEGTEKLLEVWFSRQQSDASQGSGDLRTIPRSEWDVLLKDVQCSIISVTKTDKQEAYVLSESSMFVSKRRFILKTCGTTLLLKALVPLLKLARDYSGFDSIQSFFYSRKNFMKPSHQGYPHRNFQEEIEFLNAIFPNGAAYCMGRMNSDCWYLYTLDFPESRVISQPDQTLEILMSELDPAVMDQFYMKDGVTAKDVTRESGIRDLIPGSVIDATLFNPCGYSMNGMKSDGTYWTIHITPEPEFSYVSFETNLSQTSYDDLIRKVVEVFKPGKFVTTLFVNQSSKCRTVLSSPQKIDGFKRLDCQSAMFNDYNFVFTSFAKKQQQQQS

L1210 [3] = assay: Percentage of spermidine after 48 hr of exposure to the compound (500(100)uM ) in L1210 cells; assay type: functional, Mus musculus
Procedure, shortened: (§2)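 Log-phase L1210 cells were treated for 48 h with analogue at two concentrations. Cells were washed twice in cold RPMI-1640 and extracted with 0.6 N HClO4. Putrescine, spermidine and spermine were quantified by HPLC of dansyl derivatives and given as percent of untreated controls. Runs were in triplicate with untreated controls.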

L1210 [4] = assay: Percentage of spermine after 48 hr exposure to the compound (100(10)uM ) in L1210 cells; assay type: functional, Mus musculus; procedure, shortened: as §2
L1210 [5] = assay: Growth inhibitory activity against L1210 cells (96h); assay type: functional, cell-based; conditions: Mus musculus, L1210, 96 h
Procedure, shortened: (§3)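 Murine L1210 leukemia cells were kept in log growth in RPMI-1640 with 10% fetal calf serum or NuSerum, HEPES-MOPS buffer and 1 mM aminoguanidine. IC50 is the concentration giving 50% of untreated control growth, as the mean of at least two experiments.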

L1210 [6] = assay: Percentage of spermine after 48 hr exposure to the compound (500(100)uM ) in L1210 cells; assay type: functional, Mus musculus; procedure, shortened: as §2
[7] = target: Spermidine/spermine N(1)-acetyltransferase (SAT) (Mus musculus) (UniProt Q6P8J2+P48026); assay: Effect on Spermidine/Spermine-Acetyltransferase (SSAT ) at 10 uM at 48 hour in L1210 cells; assay type: functional, cell-based
Sequence of Spermidine/spermine N(1)-acetyltransferase (SAT) (Mus musculus) (P48026 whole entry, looked up): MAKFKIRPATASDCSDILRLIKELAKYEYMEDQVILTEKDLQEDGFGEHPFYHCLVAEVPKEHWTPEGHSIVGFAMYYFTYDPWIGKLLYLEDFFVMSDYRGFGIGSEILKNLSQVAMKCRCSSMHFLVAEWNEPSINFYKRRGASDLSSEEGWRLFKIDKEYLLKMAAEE
Sequence of Spermidine/spermine N(1)-acetyltransferase (SAT) (Mus musculus) (Q6P8J2 whole entry, looked up): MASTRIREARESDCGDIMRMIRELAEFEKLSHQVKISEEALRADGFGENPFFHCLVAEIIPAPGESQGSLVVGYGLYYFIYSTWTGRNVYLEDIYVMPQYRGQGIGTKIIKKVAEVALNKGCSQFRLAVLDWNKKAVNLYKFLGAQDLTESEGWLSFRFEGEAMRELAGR
Procedure, shortened: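 L1210 cells were exposed to 10 μM triamine for 48 h. SSAT activity was taken as [14C]N1-acetylspermidine formed from spermidine and [14C]acetyl-CoA, given as percent of untreated control. DENSPM-treated cells served as positive control. Values are the mean of at least three experiments.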

L1210 [8] = assay: Percentage of putrescine after 48 hr exposure to the compound (500(100)uM )in L1210 cells; assay type: functional, Mus musculus; procedure, shortened: as §2
L1210 [9] = assay: Intracellular levels in L1210 cells following 500 uM exposure.; assay type: functional, Mus musculus
Procedure, shortened: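 L1210 cells were grown 48 h in medium containing 500 μM analogue. Cellular contents were analysed by HPLC of dansyl derivatives and given as pmol/10^6 cells, as parent drug and metabolites with the % of total drug in the cell.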

L1210 [10] = assay: Growth inhibitory activity against L1210 cells (48h); assay type: functional, cell-based; conditions: Mus musculus, L1210, 48 h; procedure, shortened: as §3
[11] = Binding affinity values for polyamine transporter was determined
L1210 [12] = assay: Percentage of putrescine after 48 hr exposure to the compound (100(10)uM) in L1210 cells; assay type: functional, Mus musculus; procedure, shortened: as §2
L1210 [13] = assay: Percentage of spermidine after 48 hr of exposure to the compound (100(10)uM ) in L1210 cells; assay type: functional, Mus musculus; procedure, shortened: as §2
L1210 [14] = assay: Percentage of putrescine after 48 hr exposure to the compound (75(0.75)uM ) in L1210 cells; assay type: functional, Mus musculus; procedure, shortened: as §2
L1210 [15] = assay: Percentage of spermine after 48 hr exposure to the compound (75(0.75)uM ) in L1210 cells; assay type: functional, Mus musculus
Procedure, shortened: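 Log-phase murine L1210 leukemia cells (RPMI-1640, 10% fetal calf serum or NuSerum, HEPES-MOPS buffer, 1 mM aminoguanidine) exposed 48 h to analogue at two concentrations. Cells washed twice in cold RPMI-1640 and extracted with 0.6 N HClO4. Spermine in extracts quantified by HPLC of DANSYL derivatives and expressed as percent of untreated controls. Triplicate flasks per condition.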

L1210 [16] = assay: Percentage of putrescine after 48 hr exposure to the compound (15(0.15)uM ) in L1210 cells; assay type: functional, Mus musculus; procedure, shortened: as §2
L1210 [17] = assay: Percentage of spermidine after 48 hr of exposure to the compound (15(0.15)uM ) in L1210 cells; assay type: functional, Mus musculus; procedure, shortened: as §2
L1210 [18] = assay: Percentage of spermidine after 48 hr of exposure to the compound (75(0.75)uM ) in L1210 cells; assay type: functional, Mus musculus; procedure, shortened: as §2
L1210 [19] = assay: Percentage of spermine after 48 hr exposure to the compound (15(0.15)uM ) in L1210 cells; assay type: functional, Mus musculus; procedure, shortened: as §2
L1210 [20] = assay: Percentage of spermidine after 48 hr of exposure to the compound (2 uM ) in L1210 cells; assay type: functional, Mus musculus; procedure, shortened: as §2
L1210 [21] = assay: Percentage of spermidine after 48 hr of exposure to the compound (10 uM ) in L1210 cells; assay type: functional, Mus musculus; procedure, shortened: as §2
L1210 [22] = assay: Percentage of putrescine after 48 hr exposure to the compound (2 uM ) in L1210 cells; assay type: functional, Mus musculus; procedure, shortened: as §2
L1210 [23] = assay: Percentage of putrescine after 48 hr exposure to the compound (10 uM ) in L1210 cells; assay type: functional, Mus musculus; procedure, shortened: as §2
L1210 [24] = assay: Percentage of putrescine after 48 hr exposure to the compound (3(0.3)uM ) in L1210 cells; assay type: functional, Mus musculus; procedure, shortened: as §2
L1210 [25] = assay: Percentage of spermidine after 48 hr of exposure to the compound (3(0.3)uM ) in L1210 cells; assay type: functional, Mus musculus; procedure, shortened: as §2
L1210 [26] = assay: Percentage of putrescine after 48 hr exposure to the compound (15(1.5)uM ) in L1210 cells; assay type: functional, Mus musculus; procedure, shortened: as §2
L1210 [27] = assay: Percentage of spermidine after 48 hr of exposure to the compound (15(1.5)uM ) in L1210 cells; assay type: functional, Mus musculus; procedure, shortened: as §2
[28] = The chronic lethal dose administered as intraperitoneal injection; assay type: ADME; conditions: mouse, ip
Procedure, shortened: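 Female CD-1 mice, 10–12 weeks old. Analogue given as hydrochloride salt by ip injection three times daily for 6 days (18 doses). Appetite, weight and appearance monitored daily, and lethality scored 10 days after the final dose.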

L1210 [29] = assay: Percentage of spermine after 48 hr exposure to the compound (3(0.3)uM ) in L1210 cells; assay type: functional, Mus musculus; procedure, shortened: as §2
L1210 [30] = assay: Percentage of spermine after 48 hr exposure to the compound (15(1.5)uM ) in L1210 cells; assay type: functional, Mus musculus; procedure, shortened: as §2

AdoMetDC [2]	IC50 (L1210 [5])	SSAT [7]	IC50 (L1210 [10])	Ki [11]	Structure (SMILES)	ODC [1]	Picoequivalents of amine/10e6 cells (L1210 [9])	further results
45%	10 µM	780%	> 100 µM	250 µM	CCNCCCNCCCNCC	80%	13700	Polyamine (L1210 [3]): 7%; Polyamine (L1210 [4]): 74%; Polyamine (L1210 [6]): 47%; Polyamine (L1210 [8]): 0%; Polyamine (L1210 [12]): 0%; Polyamine (L1210 [13]): 17%
109%	0.7 µM	90%	11 µM	170 µM	CCNCCCCCNCCCCCNCC	100%	9010	Polyamine (L1210 [14]): 0%; Polyamine (L1210 [15]): 73%; Polyamine (L1210 [16]): 0%; Polyamine (L1210 [17]): 55%; Polyamine (L1210 [18]): 23%; Polyamine (L1210 [19]): 97%
71%	0.12 µM	130%	2 µM	21 µM	CNCCCCCNCCCCNC	56%	20810	Polyamine (L1210 [20]): 33%; Polyamine (L1210 [21]): 18%; Polyamine (L1210 [22]): 0%; Polyamine (L1210 [23]): 0%

Structure (SMILES)	AdoMetDC [2]	IC50 (L1210 [5])	SSAT [7]	IC50 (L1210 [10])	Ki [11]	ODC [1]	Picoequivalents of amine/10e6 cells (L1210 [9])	further results
CCNCCCCCNCCCCNCC	70%	0.2 µM	120%	4.5 µM	64 µM	100%	14590	Polyamine (L1210 [24]): 0%; Polyamine (L1210 [25]): 47%; Polyamine (L1210 [26]): 0%; Polyamine (L1210 [27]): 18%; LD50 [28]: 375 mg/kg/day; Polyamine (L1210 [29]): 99%; Polyamine (L1210 [30]): 98%
